Measurements pooled from the literature.
Protocols differ between the studies behind these lines.

COc1cc(C=Cc2cc(-c3ccccc3)nc(O)n2)ccc1O — inhibition (DPPH scavenging; 50 µg/mL): 61.6%
Cc1cccc(N(O)N=Nc2ccc(S(=O)(=O)Nc3cc(C)on3)cc2)c1 — inhibition (DPPH scavenging; absorbance; 180 µg/mL): 34.7%
COc1ccc(-c2ccc(-c3ccc(C(=N)N)nc3)s2)cc1 — GI50 (786-0; cell growth or viability): 1880 nM
CCCN(O)N=Nc1ccc(S(=O)(=O)Nc2cc(C)on2)cc1 — inhibition (DPPH scavenging; absorbance; 300 µg/mL): 27.6%
CNC(=O)c1cc(Oc2ccc(NC(=O)Nc3ccc(Cl)c(C(F)(F)F)c3)cc2)ccn1 — MIC (Salmonella; microbial growth; clinical isolate): > 100 µM
COc1cc(C=CC(=O)CC(c2ccc(N(C)C)cc2)n2ccnc2)ccc1O (stereo not drawn) — inhibition (DPPH scavenging; 12.5 µg/mL): 42.7%
CCN(O)N=Nc1ccc(S(=O)(=O)Nc2nccs2)cc1 — inhibition (DPPH scavenging; absorbance; 60 µg/mL): 9.02%
Oc1ccc(Br)cc1C=NCCN1CCOCC1 — inhibition (DPPH scavenging; absorbance; 120 µM): 28.6%
O=C1O[C@H]([C@@H](O)CO)C(O)=C1O — inhibition (DPPH scavenging; 12.5 µg/mL): 38.9%
O=C1O[C@H]([C@@H](O)CO)C(O)=C1O — inhibition (DPPH scavenging; absorbance; 80 µM): 53.7%
O=S(=O)(Nc1nccs1)c1ccc(N=NN(O)c2ccccc2)cc1 — inhibition (DPPH scavenging; absorbance; 180 µg/mL): 34.2%
COc1cc(C=CC(=O)CC(c2ccc([N+](=O)[O-])cc2)n2ccnc2)ccc1O (stereo not drawn) — inhibition (DPPH scavenging; 50 µg/mL): 61.4%
